# Experimental data: ChEMBL document CHEMBL4196064, “Identification of Pyrazolo[3,4-e][1,4]thiazepin based CYP51 inhibitors as potential Chagas disease therapeutic alternative: In vitro and in vivo evaluation, binding mode prediction and SAR exploration” (Eur J Med Chem, 2018)
# The source made the active and inactive calls. No cut-off for these calls is given here.
# How the values were obtained:
# [1] = tested on: Trypanosoma cruzi; experiment: Antitrypanosomal activity against bloodstream trypomastigote stage of Trypanosoma cruzi Y measured after 2 hrs by light microscopic analysis; assay type: functional, organism-based
# Outline: (§1)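 Y strain bloodstream trypomastigotes from heart puncture of infected mice, at 5x10⁶/mL in RPMI 1640 with 5% FBS. Incubated at 37℃ with 0–50 µM for 2 or 24 h. […] Mean ± SD.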
# [2] = tested on: Trypanosoma cruzi; experiment: Antitrypanosomal activity against Trypanosoma cruzi Tulahuen trypomastigote forms infected in mouse L929 cells assessed as reduction in infection level at 10 to 12 uM after 96 hrs by beta-galactosidase reporter gene assay relative to control; assay type: functional; design: scale not given: the % may be the effect or the level left
# Outline: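 L929 cells infected 2 h with tissue culture-derived β-galactosidase-expressing Tulahuen trypomastigotes at 10:1 parasite/host cell ratio, rinsed, and held 48 h at 37℃. Single fixed concentration (10-12 µM) then applied, 96 h. Absorbance read at 570 nm; growth inhibition expressed relative to untreated cells. DMSO not above 0.6 %.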
# [3] = Selectivity index, ratio of LC50 for mouse L929 cells by light microscopic analysis to EC50 for Trypanosoma cruzi Tulahuen trypomastigote forms; assay type: toxicity; details: read-out: Selectivity Index
# [4] = Selectivity index, ratio of LC50 for mouse L929 cells by Alamarblue assay to EC50 for Trypanosoma cruzi Tulahuen trypomastigote forms; assay type: toxicity; details: read-out: Selectivity Index
# [5] = Cytotoxicity against Swiss Webster mouse cardiac cells assessed as reduction in cell viability after 24 hrs by prestoblue assay; assay type: cell-based, Cardiac Muscle Cell; details: read-out: LC50
# Outline: (§2)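 Primary cardiac cells from Swiss Webster mouse embryos, cultured at 37°C in DMEM with 5% FBS, CaCl2, glutamine and chick embryo extract. Uninfected cultures were exposed to increasing concentrations for 24 h. Viability was read with PrestoBlue (5 h incubation, absorbance at 570 nm) and checked by light microscopy for morphology.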
# [6] = Cytotoxicity against mouse L929 cells assessed as reduction in cell viability after 96 hrs by light microscopic analysis; assay type: cell-based; details: read-out: LC50
# Outline: (§3)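 L929 fibroblasts (4x10^3 cells/well) in RPMI 1640 with 10% FBS, incubated at 37°C with increasing concentrations for 96 h. Viability was read with AlamarBlue (6 h incubation, absorbance at 600 nm) and confirmed by light microscopy.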
# [7] = Selectivity index, ratio of LC50 for Swiss Webster mouse cardiac cells by prestoblue assay to EC50 for bloodstream trypomastigote stage of Trypanosoma cruzi Y measured after 24 hrs; assay type: toxicity; details: read-out: Selectivity Index
# Outline: (§4)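 The ratio is cardiac-cell LC50 (24 h) over the 24 h EC50 against Y-strain bloodstream trypomastigotes. Trypomastigotes (5x10^6/mL) were exposed to 0-50 µM at 37°C in RPMI with 5% FBS. Surviving parasites were counted in a Neubauer chamber, and the EC50 is the concentration halving the parasite number.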
# [8] = Cytotoxicity against Swiss Webster mouse cardiac cells assessed as reduction in cell viability after 24 hrs by light microscopic analysis; assay type: cell-based, Cardiac Muscle Cell; details: read-out: LC50; outline: as §2
# [9] = Cytotoxicity against mouse L929 cells assessed as reduction in cell viability after 96 hrs by Alamarblue assay; assay type: cell-based; details: read-out: LC50; outline: as §3
# [10] = tested on: Trypanosoma cruzi; experiment: Antitrypanosomal activity against bloodstream trypomastigote stage of Trypanosoma cruzi Y measured after 24 hrs by light microscopic analysis; assay type: functional, organism-based; outline: as §1
# [11] = Selectivity index, ratio of LC50 for Swiss Webster mouse cardiac cells by light microscopic analysis to EC50 for bloodstream trypomastigote stage of Trypanosoma cruzi Y measured after 24 hrs; assay type: toxicity; details: read-out: Selectivity Index; outline: as §4
# [12] = tested on: Trypanosoma cruzi; experiment: Antitrypanosomal activity against Trypanosoma cruzi Tulahuen trypomastigote forms infected in mouse L929 cells assessed as reduction in parasite load after 96 hrs by beta-galactosidase reporter gene assay; assay type: functional, organism-based; details: L929, 96 h
# Outline: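 L929 cells infected 2 h with tissue culture-derived Tulahuen β-galactosidase trypomastigotes (10:1 parasite/host cell), rinsed with saline, and left 48 h at 37℃. Increasing non-toxic concentrations applied for 96 h. Absorbance read at 570 nm, % growth inhibition versus untreated cells, EC50 derived; mean ± SD. DMSO not above 0.6 %.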
# [13] = biological target: Sterol 14-alpha demethylase (Trypanosoma cruzi (strain CL Brener)) (UniProt Q7Z1V1); experiment: Inhibition of recombinant Trypanosoma cruzi Tulahuen CYP51 expressed in Escherichia coli JM109 cell membranes assessed as residual activity at 0.0165 uM by fluorescence based analysis (reference value: 100%)
# Outline: (§5)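 Fluorescence-based functional assay using recombinant T. cruzi (Tulahuen) CYP51. […] Residual activity was measured across a concentration series and fitted to a curve to give the IC50.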
# [14] = biological target: Sterol 14-alpha demethylase (Trypanosoma cruzi (strain CL Brener)) (UniProt Q7Z1V1); experiment: Inhibition of recombinant Trypanosoma cruzi Tulahuen CYP51 expressed in Escherichia coli JM109 cell membranes assessed as residual activity at 0.0005 uM by fluorescence based analysis (reference value: 100%); outline: as §5
# [15] = biological target: Sterol 14-alpha demethylase (Trypanosoma cruzi (strain CL Brener)) (UniProt Q7Z1V1); experiment: Inhibition of recombinant Trypanosoma cruzi Tulahuen CYP51 expressed in Escherichia coli JM109 cell membranes assessed as residual activity at 0.17 uM by fluorescence based analysis (reference value: 100%); outline: as §5
# [16] = biological target: Sterol 14-alpha demethylase (Trypanosoma cruzi (strain CL Brener)) (UniProt Q7Z1V1); experiment: Inhibition of recombinant Trypanosoma cruzi Tulahuen CYP51 expressed in Escherichia coli JM109 cell membranes assessed as residual activity at 0.05 uM by fluorescence based analysis (reference value: 100%); outline: as §5
# [17] = biological target: Sterol 14-alpha demethylase (Trypanosoma cruzi (strain CL Brener)) (UniProt Q7Z1V1); experiment: Inhibition of recombinant Trypanosoma cruzi Tulahuen CYP51 expressed in Escherichia coli JM109 cell membranes assessed as residual activity at 0.00165 uM by fluorescence based analysis (reference value: 100%); outline: as §5
# [18] = biological target: Sterol 14-alpha demethylase (Trypanosoma cruzi (strain CL Brener)) (UniProt Q7Z1V1); experiment: Inhibition of recombinant Trypanosoma cruzi Tulahuen CYP51 expressed in Escherichia coli JM109 cell membranes assessed as residual activity at 0.005 uM by fluorescence based analysis (reference value: 100%); outline: as §5
# [19] = biological target: Sterol 14-alpha demethylase (Trypanosoma cruzi (strain CL Brener)) (UniProt Q7Z1V1); experiment: Inhibition of recombinant Trypanosoma cruzi Tulahuen CYP51 expressed in Escherichia coli JM109 cell membranes assessed as residual activity at 0.5 uM by fluorescence based analysis (reference value: 100%); outline: as §5
# [20] = tested on: Trypanosoma cruzi; experiment: Trypanocidal activity against Trypanosoma cruzi Sylvio X10/7 intracellular amastigotes forms assessed as inhibition of maximum parasite growth measured every 24 hrs for 96 hrs by time-kill assay relative to control; assay type: functional
# [21] = tested on: Trypanosoma cruzi; experiment: Trypanocidal activity against Trypanosoma cruzi Sylvio X10/7 intracellular amastigotes forms measured every 24 hrs for 96 hrs by time-kill assay; assay type: functional
# [22] = tested on: Trypanosoma cruzi; experiment: Antitrypanosomal activity against bloodstream trypomastigote stage of Trypanosoma cruzi Y infected in Swiss Webster mouse assessed as increase in mouse survival at 5 to 20 mg/kg, ip administered daily on day 5 to 9 measured daily until 30 days post dose relative to control; assay type: functional, organism-based
# Outline: (§6)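 Male Swiss Webster mice (18–20 g) infected i.p. with 10^4 Y strain bloodstream trypomastigotes. Treatment given days 5–9 post infection: test compound i.p. 5–20 mg/kg/day (0.1 mL, DMSO then 20% Trappsol) or Bz 100 mg/kg/day p.o. (3% Tween 80 in water). Controls infected, vehicle only. Parasitemia counted by Pizzi-Brener in 5 µL tail blood; mortality checked daily to 30 days post treatment.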
# [23] = tested on: Trypanosoma cruzi; experiment: Antitrypanosomal activity against bloodstream trypomastigote stage of Trypanosoma cruzi Y infected in Swiss Webster mouse assessed as reduction in parasitemia at 10 mg/kg, ip administered daily on day 5 to 9 post infection relative to control; assay type: functional; outline: as §6
# [24] = tested on: Trypanosoma cruzi; experiment: Antitrypanosomal activity against bloodstream trypomastigote stage of Trypanosoma cruzi Y infected in Swiss Webster mouse assessed as reduction in parasitemia at 5 mg/kg, ip administered daily on day 5 to 9 post infection relative to control; assay type: functional; outline: as §6
# [25] = tested on: Trypanosoma cruzi; experiment: Antitrypanosomal activity against bloodstream trypomastigote stage of Trypanosoma cruzi Y infected in Swiss Webster mouse assessed as reduction in parasitemia at 20 mg/kg, ip administered daily on day 5 to 9 post infection relative to control; assay type: functional; outline: as §6
# Chain of Sterol 14-alpha demethylase (Trypanosoma cruzi (strain CL Brener)) (Q7Z1V1 whole entry, looked up): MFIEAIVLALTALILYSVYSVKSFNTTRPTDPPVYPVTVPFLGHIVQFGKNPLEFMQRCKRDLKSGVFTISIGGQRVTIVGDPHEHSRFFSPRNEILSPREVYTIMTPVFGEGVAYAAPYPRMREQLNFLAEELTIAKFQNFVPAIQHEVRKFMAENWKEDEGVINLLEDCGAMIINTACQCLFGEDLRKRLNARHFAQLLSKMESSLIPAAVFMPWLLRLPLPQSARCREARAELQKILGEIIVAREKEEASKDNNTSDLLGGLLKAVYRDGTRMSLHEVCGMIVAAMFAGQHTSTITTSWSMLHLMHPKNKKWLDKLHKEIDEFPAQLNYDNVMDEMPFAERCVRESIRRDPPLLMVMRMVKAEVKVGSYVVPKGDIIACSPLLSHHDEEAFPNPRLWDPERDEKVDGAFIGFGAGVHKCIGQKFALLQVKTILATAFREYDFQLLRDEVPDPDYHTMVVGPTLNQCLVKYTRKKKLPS
structure (smiles),measurement,setting,value
Cc1n[nH]c2c1[C@@H](c1ccc(OCc3ccccc3F)cc1)S[C@@H](C)C(=O)N2,EC50,[1],> 50 µM
same,Activity,[2],63.64%
same,selectivity ratio,[3],> 38
same,selectivity ratio,[4],> 38
same,CC50 at 24 h,[5],> 200 µM
same,CC50 at 96 h,[6],> 200 µM
same,selectivity ratio at 24 h,[7],> 4
same,CC50 at 24 h,[8],> 200 µM
same,CC50 at 96 h,[9],> 200 µM
same,EC50,[10],> 50 µM
same,selectivity ratio at 24 h,[11],> 4
same,EC50,[12],5.3 µM
CC[C@@H]([C@H](C)O)n1ncn(-c2ccc(N3CCN(c4ccc(OC[C@@H]5CO[C@@](Cn6cncn6)(c6ccc(F)cc6F)C5)cc4)CC3)cc2)c1=O,Activity,[13],71.9%
same,Activity,[14],100%
same,Activity,[15],0%
same,Activity,[16],32%
same,Activity,[17],98.4%
same,Activity,[18],92.8%
same,Activity,[19],0%
Cc1n[nH]c2c1[C@@H](c1ccc(OCc3ccc(Cl)cc3)cc1)S[C@@H](C)C(=O)N2,Activity,[2],14.88%
CC1CS(=O)(=O)CCN1/N=C/c1ccc([N+](=O)[O-])o1 (stereo unspecified) [NIFURTIMOX],Imax,[20],103%
same,MIC,[21],5 µM
Cc1ccccc1COc1ccc([C@H]2S[C@@H](C)C(=O)Nc3[nH]nc(C)c32)cc1,EC50,[1],> 50 µM
same,Activity,[2],69.14%
same,selectivity ratio,[3],50.4
same,selectivity ratio,[4],50.4
same,CC50 at 24 h,[5],> 200 µM
same,CC50 at 96 h,[6],111 µM
same,selectivity ratio at 24 h,[7],> 5.2
same,CC50 at 24 h,[8],> 200 µM
same,CC50 at 96 h,[9],111 µM
same,EC50,[10],38.6 µM
same,selectivity ratio at 24 h,[11],> 5.2
same,EC50,[12],2.2 µM
COc1cc([C@H]2S[C@@H](C)C(=O)Nc3[nH]nc(C)c32)ccc1OCc1ccc(Cl)cc1,EC50,[1],> 50 µM
same,Activity,[2],53.94%
same,selectivity ratio,[3],4.7
same,selectivity ratio,[4],4.7
same,CC50 at 96 h,[6],50.6 µM
same,CC50 at 96 h,[9],50.6 µM
same,EC50,[10],39.4 µM
same,EC50,[12],10.8 µM
COc1cc([C@H]2S[C@@H](C)C(=O)Nc3[nH]nc(C)c32)ccc1OCc1ccccc1,Activity,[2],12.02%
COc1cc([C@H]2S[C@@H](C)C(=O)Nc3[nH]nc(C)c32)ccc1OCc1cccc(Cl)c1,Activity,[2],39.94%
COc1cc([C@H]2S[C@@H](C)C(=O)Nc3[nH]nc(C)c32)ccc1OCc1ccccc1C,Activity,[2],16.43%
Cc1cccc(COc2ccc([C@H]3S[C@@H](C)C(=O)Nc4[nH]nc(C)c43)cc2)c1,Activity,[22],inactive
same,EC50,[1],> 50 µM
same,Activity,[2],89.25%
same,Activity,[23],inactive
same,selectivity ratio,[3],36.6
same,selectivity ratio,[4],36.6
same,CC50 at 24 h,[5],66 µM
same,CC50 at 96 h,[6],98.9 µM
same,Activity,[24],inactive
same,selectivity ratio at 24 h,[7],3.2
same,CC50 at 24 h,[8],66 µM
same,Activity,[25],inactive
same,CC50 at 96 h,[9],98.9 µM
same,EC50,[10],20.6 µM
same,selectivity ratio at 24 h,[11],3.2
same,EC50,[12],2.7 µM
Cc1n[nH]c2c1[C@@H](c1ccc(OC(C)C)cc1)S[C@@H](C)C(=O)N2,Activity,[2],0%
C=CCOc1ccc([C@H]2S[C@@H](C)C(=O)Nc3[nH]nc(C)c32)cc1,Activity,[2],0%
Cc1n[nH]c2c1[C@@H](c1ccc(OCc3cccc(F)c3)cc1)S[C@@H](C)C(=O)N2,EC50,[1],> 50 µM
same,Activity,[2],70.68%
same,selectivity ratio,[3],19.4
same,selectivity ratio,[4],19.4
same,CC50 at 24 h,[5],94 µM
same,CC50 at 96 h,[6],103 µM
same,selectivity ratio at 24 h,[7],3.71
same,CC50 at 24 h,[8],94 µM
same,CC50 at 96 h,[9],103 µM
same,EC50,[10],47 µM
same,selectivity ratio at 24 h,[11],3.71
same,EC50,[12],5.32 µM
COc1cc([C@H]2S[C@@H](C)C(=O)Nc3[nH]nc(C)c32)ccc1OCc1ccccc1Cl,Activity,[2],27.88%
CCCOc1ccc([C@H]2S[C@@H](C)C(=O)Nc3[nH]nc(C)c32)cc1,Activity,[2],0%
Cc1n[nH]c2c1[C@@H](c1ccc(OCc3ccc(F)cc3)cc1)S[C@@H](C)C(=O)N2,Activity,[2],32.42%
COc1cc([C@H]2S[C@@H](C)C(=O)Nc3[nH]nc(C)c32)ccc1OCc1ccc(C)cc1,Activity,[2],1.98%
COc1cc([C@H]2S[C@@H](C)C(=O)Nc3[nH]nc(C)c32)ccc1OCc1cccc(C)c1,Activity,[2],25.05%
Cc1ccc(COc2ccc([C@H]3S[C@@H](C)C(=O)Nc4[nH]nc(C)c43)cc2)cc1,Activity,[2],0%
